# DENV2 CPE rescue – inhibitors of DENV2 cytopathic effect; DENV2-infected cells, cytopathic effect rescue, plate reader; CPE inhibition, % at 9.99 µM; 350,000 compounds, 1.7% hits; AID 651640; in the data active means CPE inhibition above about 20%, passing the limit was not always enough; tested in BHK-21 cells;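 further: 0% = median of neutral control wells and 100% = median of positive control wells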
# FN deposition inh – fibronectin deposition inhibition | AH1F fibroblasts, Alexa488-fibronectin deposition fluorescence, overnight | inhibition, % at 12.6 µM | 350,000 compounds, 0.086% hits | AID 743247;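 active means mean inhibition across replicates of 30% or more, regardless of how many single replicates reach that level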;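 further: positive control wells lacked labelled fibronectin entirely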
#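 Material: AH1F fibroblasts assembling fluorescent fibronectin matrix; amount: 10000 AH1F cells/well; medium: DMEM, 2% serum; reagent: Alexa488-fibronectin, 24 nM final in well; dosing: single compound dose, delivered by pin transfer; incubation: 1 h adhesion, overnight exposure; detection: fluorescence after three HBSS washes, excitation 485 nm, emission 525 nm; measure: fibronectin deposition inhibition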
# FGF22 binding – binders of recombinant human FGF22 by thermal shift; Q9HCT0; SYPRO orange fluorescence; percent of sucrose octasulfate shift, DMSO zero; activity (Tm shift, normalised), % at 9.99 µM; 340,000 compounds, 1.5% hits; AID 651658;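 active means mean Tm shift, scaled 0 neutral to 100 positive control, at about 1.3% or above, every replicate too, limit read from the data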
# Target sequence (Q9HCT0 whole entry, looked up): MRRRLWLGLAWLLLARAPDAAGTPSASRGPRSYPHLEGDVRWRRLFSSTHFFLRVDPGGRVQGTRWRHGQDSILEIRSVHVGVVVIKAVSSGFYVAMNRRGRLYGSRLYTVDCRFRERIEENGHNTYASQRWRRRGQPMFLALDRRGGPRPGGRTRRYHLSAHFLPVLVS
# Xi reactivation – X-chromosome reactivation activator | XiGFP mouse fibroblasts, % GFP-positive cells imaging, 3 d; cells co-treated with 5-aza-dC sensitizer; scaled so ellipticine positive control = 100% | activation, % at 7.58 µM | 360,000 compounds, 0.055% hits | AID 743238;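 active means mean normalized replicate activation at least 10% and every replicate at or above 10%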;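 further: 0% = median of on-plate neutral control wells and 100% = ellipticine 6 µM median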
#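 System: 68-5-11 XiGFP fibroblast line; Timing: 3 days compound exposure; Compound dosing: one concentration, pinned; Benchmarks: positive control ellipticine, 6 µM final; Buffer or medium: DMEM containing 5-aza-dC.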
# ARNT TACC3 PPI – disruptors of human ARNT/TACC3 interaction; 390,000 compounds, 0.66% hits; Q9Y6A5; AlphaScreen His-ARNT PAS-B/GST-TACC3 binding, luminescence; TACC3 fragment carries E629A point mutation; inhibition, % at 9.99 µM;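 active means mean inhibition of replicates at least 50% and at least half of replicates each reaching 50%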;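 further: 0% = complete ARNT plus TACC3 wells and 100% = ARNT alone without TACC3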
# SIRT5 block – blocks human SIRT5 desuccinylation of peptide; Q9NXA8; Purified SirT5, succinyl-peptide AMC, trypsin-coupled fluorescence; inhibition, % at 15 µM; 330,000 compounds, 1.1% hits; AID 652115; in the data active means inhibition above about 15%
# Target sequence (Q9NXA8 whole entry, looked up): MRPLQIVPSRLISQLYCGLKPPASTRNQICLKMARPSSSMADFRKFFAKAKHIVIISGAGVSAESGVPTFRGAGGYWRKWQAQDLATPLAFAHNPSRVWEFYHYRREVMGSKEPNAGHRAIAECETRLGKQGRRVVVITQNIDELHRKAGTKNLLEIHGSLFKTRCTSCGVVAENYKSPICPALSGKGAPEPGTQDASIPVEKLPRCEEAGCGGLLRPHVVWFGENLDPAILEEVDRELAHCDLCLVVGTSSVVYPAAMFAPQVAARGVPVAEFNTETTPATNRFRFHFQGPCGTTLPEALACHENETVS
# Numbers without * were called inactive; ? = inconclusive; · = no result given. Shown are actives, neighbours in structure and some others; about 3.8% of the full set was active somewhere.
SMILES,DENV2 CPE rescue,FN deposition inh,FGF22 binding,Xi reactivation,ARNT TACC3 PPI,SIRT5 block
COc1ccc2c3c(n(C)c2c1)[C@H](CO)N(C)CC31CN(C(=O)c2ccc3c(c2)OCO3)C1,1,·,0,0,·,0
COc1ccccc1/C=N/NC(=O)c1sc(C)nc1C,0,-1,0,0,-12,-2
COc1ccccc1C(=O)NNC(=O)c1ccccc1F,·,-11,44*,0,2,-1
O=C(NCCCn1ccnc1)/C(=C/c1ccc(F)cc1)NC(=O)c1ccccc1,-4,-3,0,0,62*,2
C[C@@H]1CN([C@H](C)CO)C(=O)Cc2cc(NC(=O)Nc3ccc(C(F)(F)F)cc3)ccc2O[C@H]1CN(C)Cc1ccc(C(=O)O)cc1,24*,·,0,-1,-7,5
CC1(C)Cc2c(C#N)c(N)n(-c3ccccc3)c(=S)c2CO1,6,-1,0,0,6,13
Cc1oc2c(C)c3oc(=O)c(CCC(=O)NCCN4CCOCC4)c(C)c3cc2c1C,29*,·,0,·,-13,·
COc1cc(OC)cc(C(=O)NNC(=O)CCCOc2ccccc2)c1,3,-2,0,0,4,0
CC1(C)Cc2c(sc(NC(=S)NC(=O)c3ccccc3)c2C(=O)O)CO1,-1,6,44*,0,3,2
COc1cccc(S(=O)(=O)N(C)C[C@@H]2Oc3ncc(/C=C/c4ccccc4)cc3C(=O)N([C@H](C)CO)C[C@@H]2C)c1,1,·,0,-1,-1,-2
C[C@H](NC(=O)C[C@@H]1CC[C@@H]2[C@@H](COc3ccc(NS(=O)(=O)c4ccc(Cl)cc4)cc3C(=O)N2C)O1)c1ccccc1,4,0,0,0,19,·
C[C@H](CO)N1C[C@H](C)[C@@H](CN(C)C(=O)Nc2cccc3ccccc23)Oc2c(NS(=O)(=O)c3cccs3)cccc2C1=O,-6,-8,-1,0,17,-1
CCCC#Cc1cnc2c(c1)C(=O)N([C@H](C)CO)C[C@H](C)[C@H](CN(C)C(=O)C1CCC1)O2,23*,·,0,0,-5,-3
Nc1nc(N)c2sc3nc4c(cc3c2n1)CCC4,·,·,·,·,76*,·
COCCN(C(=S)Nc1ccccc1C)C(C)c1ccco1 (centres undefined),2,-9,43*,0,-11,-1
COc1ccc(C(=O)Nc2ccc(NC(=O)c3cccs3)cc2)cc1Cl,-6,-5,43*,0,3,-6
COCCN(C(=O)C(=O)NC1CCCC1)C(C(=O)NC1CCCC1)c1ccccc1F (centres undefined),6,2,44*,0,3,0
Cc1ccc(S(=O)(=O)Nc2ccc3c(c2)C(=O)N([C@@H](C)CO)C[C@@H](C)[C@@H](CN(C)CC2CCCCC2)OCCCC[C@H](C)O3)cc1,-1,·,0,0,5,17*
Cc1noc(C)c1NC(=O)Nc1ccc2c(c1)C(=O)N([C@H](C)CO)C[C@H](C)[C@@H](CN(C)C)OCCCC[C@@H](C)O2,·,·,·,-1,·,·
C[C@@H]1CN([C@H](C)CO)C(=O)Cc2cc(NC(=O)Nc3cccc4ccccc34)ccc2O[C@@H]1CN(C)S(=O)(=O)c1ccc(F)cc1,-7,·,0,0,5,6
Cc1cccc(NC(=O)c2cccc(S(=O)(=O)N(C)C3CCCCC3)c2)n1,21*,-1,0,0,·,14
CCC(=O)N1C[C@H]2[C@@H](c3ccccc31)[C@@H](CO)N2Cc1ccccc1OC,-3,·,-1,0,-20,7
COc1ccccc1COC(=O)CN1C(=O)NC2(CCCCC2C)C1=O (centres undefined),4,-7,43*,0,-3,12
CCS(=O)(=O)N1CC(=O)N2[C@H](CO)[C@@H](c3ccc(-c4ccccc4)cc3)[C@@H]2C1,10,·,·,0,·,0
CC=Cc1ccc2n(c1=O)C[C@@H]1[C@@H](CO)[C@H](C(=O)Nc3ccc(-c4ccccc4)cc3)[C@H]2N1C(C)=O (mixture of isomers),15,·,·,0,·,-7
SMILES,DENV2 CPE rescue,FN deposition inh,FGF22 binding,Xi reactivation,ARNT TACC3 PPI,SIRT5 block
O=C(C[C@@H]1CC[C@H]2[C@@H](COC[C@H](O)CN2Cc2nccs2)O1)NCc1ccc(Cl)cc1,?,-12,0,0,15,-2
CC(=O)N1C[C@@H]2[C@H](c3ccccc31)[C@H](CO)N2C(=O)CC1CC1,11,·,0,0,-1,0
Cc1ccc(S(=O)(=O)N(C)C[C@@H]2Oc3cc(C#Cc4ccncc4)ccc3S(=O)(=O)N([C@@H](C)CO)C[C@@H]2C)cc1,3,18,0,-1,3,16*
O=C(CC1CC1)N1CC2(C1)[C@H](c1ccccc1)[C@@H](CO)N2C(=O)c1ccccn1,-14,-1,0,0,·,-1
O=C1/C(=C\c2cccc(O)c2O)SC(=S)N1Cc1ccccc1,?,22,0,0,15,2
Cc1noc(C)c1NC(=O)Nc1ccc2c(c1)C(=O)N([C@@H](C)CO)C[C@@H](C)[C@H](CN(C)CC1CCCCC1)O2,1,-14,0,-1,-5,2
COc1ccc(COCC23N=C4SCc5ccccc5CN4[C@H](c4ccccc4O2)[C@H]3COC(=O)c2ccccc2)cc1,32*,·,1,·,-5,-1
CCOC(=O)N1CCC(N2CCCC(CO)(Cc3cccc(OC)c3)C2)CC1 (centres undefined),-3,-2,43*,0,·,0
C[C@H]1CN([C@@H](C)CO)C(=O)c2cc(NC(=O)CCCCCC(=O)Nc3ccccc3N)ccc2O[C@@H]1CN(C)S(=O)(=O)c1ccccc1,18,·,0,0,·,·
CCN(CC)C(=O)C1CCCN(Cc2ccc3ccccc3c2)C1 (centres undefined),0,3,0,0,2,46*
C/C(CCc1ccccc1)=N\NC(=O)COc1ccccc1C,-4,2,43*,0,-6,2
CC(C)NC(=O)N1[C@@H]2CN(C(=O)C3CC3)c3ccccc3[C@@H]2[C@@H]1CO,15,·,0,0,-15,-3
O=C(C[C@@H]1CC[C@@H]2[C@H](COC[C@@H](O)CN2C(=O)Nc2ccc(Cl)cc2)O1)NCCc1ccncc1,16,-17,0,0,-2,2
CC(C)(C)[S@](=O)N1Cc2cc(C(=O)N3CCCCC3)nc(-c3cccc(C4=CCCC4)c3)c2[C@@H]1CCO,26*,-5,0,0,·,·
C[C@@H]1CN([C@@H](C)CO)C(=O)c2cc(NS(=O)(=O)c3ccccc3)ccc2O[C@@H]1CN(C)CC1CCCCC1,-3,·,0,0,-1,25*
CC(=O)Nc1ccc(S(=O)(=O)N2CCN(Cc3ccccc3[N+](=O)[O-])CC2)cc1,-4,-1,44*,1,4,0
